Active and inactive are the calls of the source. No cut-off for these calls is given here.
How the values were obtained:
[1] = biological target: Tyrosine-protein kinase Fyn (Homo sapiens, UniProt P06241, S349C/T342G); assay: Inhibition of Fyn T342G/S349C double mutant expressed in Escherichia coli C43 by radioactive phosphotransfer assay
[2] = Inhibition of c-src T338G/S345C double mutant by radioactive phosphotransfer assay
How it was run: (§1)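 Kinase-domain c-Src variants (T338G, S345C, T338G/S345C) were made by site-directed mutagenesis and expressed in E. coli BL21(DE3) co-transformed with YopH, GroEL and trigger factor. Protein was quantified by A280 and stored at −80 °C. Radioactive phosphotransfer assays were run in triplicate across a range of inhibitor concentrations.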

[3] = biological target: Tyrosine-protein kinase Fyn (Homo sapiens, UniProt P06241); assay: Inhibition of Fyn expressed in Escherichia coli C43 by radioactive phosphotransfer assay
Tyrosine-protein kinase Fyn (Homo sapiens, UniProt P06241), sequence (P06241 whole entry): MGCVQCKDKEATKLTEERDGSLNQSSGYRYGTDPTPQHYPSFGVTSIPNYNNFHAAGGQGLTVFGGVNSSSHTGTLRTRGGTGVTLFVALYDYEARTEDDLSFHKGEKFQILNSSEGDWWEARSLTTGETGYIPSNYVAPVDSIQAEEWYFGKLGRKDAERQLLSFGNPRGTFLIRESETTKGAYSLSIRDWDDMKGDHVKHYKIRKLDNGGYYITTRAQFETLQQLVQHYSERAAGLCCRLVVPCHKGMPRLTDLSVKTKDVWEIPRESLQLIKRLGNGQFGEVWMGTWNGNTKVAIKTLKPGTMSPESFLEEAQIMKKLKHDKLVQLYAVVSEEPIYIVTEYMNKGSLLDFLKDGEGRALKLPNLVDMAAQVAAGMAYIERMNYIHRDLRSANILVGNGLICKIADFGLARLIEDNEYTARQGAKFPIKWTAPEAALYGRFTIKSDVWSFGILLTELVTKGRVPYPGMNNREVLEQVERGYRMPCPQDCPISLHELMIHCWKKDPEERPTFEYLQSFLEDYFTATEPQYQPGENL

[4] = biological target: T1, Epidermal growth factor receptor (Homo sapiens, UniProt P00533); assay: Inhibition of EGFR3 transfected in EGF-stimulated mouse NIH/3T3 cells assessed as reduction of receptor-mediated Akt phosphorylation at 0.037 to 1 uM by radioactive phosphotransfer assay; format: cell-based; conditions: NIH3T3, in the assay text read “immunoblotting” for “radioactive phosphotransfer assay”
T1 sequence (P00533 whole entry): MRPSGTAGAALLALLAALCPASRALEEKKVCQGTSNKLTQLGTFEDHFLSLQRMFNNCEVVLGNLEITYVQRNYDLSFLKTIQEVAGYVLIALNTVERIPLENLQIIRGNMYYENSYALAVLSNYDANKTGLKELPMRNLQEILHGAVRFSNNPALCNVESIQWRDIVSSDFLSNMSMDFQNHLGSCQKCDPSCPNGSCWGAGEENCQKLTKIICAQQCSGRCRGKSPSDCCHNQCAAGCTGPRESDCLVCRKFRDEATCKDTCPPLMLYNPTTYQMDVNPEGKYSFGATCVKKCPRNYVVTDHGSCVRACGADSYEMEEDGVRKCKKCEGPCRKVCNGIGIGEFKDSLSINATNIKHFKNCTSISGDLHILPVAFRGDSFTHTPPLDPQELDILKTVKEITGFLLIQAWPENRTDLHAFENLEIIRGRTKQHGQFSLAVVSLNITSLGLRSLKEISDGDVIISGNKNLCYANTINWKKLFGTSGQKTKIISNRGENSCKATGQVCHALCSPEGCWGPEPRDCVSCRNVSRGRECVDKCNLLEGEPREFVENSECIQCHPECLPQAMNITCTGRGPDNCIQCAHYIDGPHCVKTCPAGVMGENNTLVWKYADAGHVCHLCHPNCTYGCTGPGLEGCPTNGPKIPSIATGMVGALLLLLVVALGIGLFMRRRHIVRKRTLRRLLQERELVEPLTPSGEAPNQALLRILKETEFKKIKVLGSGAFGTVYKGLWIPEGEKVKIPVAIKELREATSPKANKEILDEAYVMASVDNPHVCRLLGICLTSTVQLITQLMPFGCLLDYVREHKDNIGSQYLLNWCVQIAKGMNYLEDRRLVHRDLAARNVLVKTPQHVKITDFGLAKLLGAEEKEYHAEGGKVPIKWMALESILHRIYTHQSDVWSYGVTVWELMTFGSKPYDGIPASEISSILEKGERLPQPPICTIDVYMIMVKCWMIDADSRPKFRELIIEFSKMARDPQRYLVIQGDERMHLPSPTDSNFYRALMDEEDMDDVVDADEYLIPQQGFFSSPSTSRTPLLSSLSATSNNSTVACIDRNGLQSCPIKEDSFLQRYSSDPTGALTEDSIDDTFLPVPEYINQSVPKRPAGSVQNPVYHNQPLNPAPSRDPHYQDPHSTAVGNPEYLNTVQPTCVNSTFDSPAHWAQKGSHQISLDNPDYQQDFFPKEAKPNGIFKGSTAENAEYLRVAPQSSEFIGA
How it was run: (§2)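 Transduced 3T3:EGFR-as3 cells were serum-starved overnight in 0.5% FBS, then given three-fold inhibitor dilutions from 1 µM to 37 nM (1% DMSO) for 1.5 h. […] Protein-normalised lysates were separated by SDS-PAGE, fluorescence-scanned, then immunoblotted for downstream phosphorylation. Run in duplicate.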

[5] = biological target: T1, Epidermal growth factor receptor; assay: Inhibition of […] EGFR3 phosphorylation transfected in mouse NIH/3T3 cells at 0.1 to 2 uM by radioactive phosphotransfer assay; format: cell-based; conditions: NIH3T3, in the assay text read “immunoblotting” for “radioactive phosphotransfer assay”
How it was run: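 Mouse NIH-3T3 fibroblasts lacking detectable endogenous EGFR, retrovirally transduced with analog-sensitive EGFR-as3 and hygromycin-selected, then grown in DMEM/10% FBS. Inhibitor at 0.1, 1.0 or 2.0 µM (1.2% DMSO), with or without EGF 100 ng/ml for 30 min before harvest. Equal lysate protein run on SDS-PAGE; anti-phosphotyrosine (4G10) immunoblot detected by ECL, with EGFR blot alongside.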

[6] = Inhibition of c-src T338G mutant by radioactive phosphotransfer assay; how it was run: as §1
[7] = biological target: T1, Epidermal growth factor receptor; assay: Inhibition of human recombinant EGFR expressed in baculovirus-infected Sf9 cells by radioactive phosphotransfer assay; format: cell-based
[8] = biological target: T1, Epidermal growth factor receptor; assay: Inhibition of EGFR3 transfected in EGF-stimulated mouse NIH/3T3 cells assessed as reduction of receptor-mediated Erk1 phosphorylation at 0.037 to 1 uM by radioactive phosphotransfer assay; format: cell-based; conditions: NIH3T3, in the assay text read “immunoblotting” for “radioactive phosphotransfer assay”; how it was run: as §2
[9] = biological target: T1, Epidermal growth factor receptor; assay: Inhibition of EGFR3 transfected in EGF-stimulated mouse NIH/3T3 cells assessed as reduction of receptor-mediated Erk2 phosphorylation at 0.037 to 1 uM by radioactive phosphotransfer assay; format: cell-based; conditions: NIH3T3, in the assay text read “immunoblotting” for “radioactive phosphotransfer assay”; how it was run: as §2
[10] = biological target: Proto-oncogene tyrosine-protein kinase Src (Gallus gallus) (UniProt P00523); assay: Inhibition of c-src in by radioactive phosphotransfer assay
[11] = biological target: Tyrosine-protein kinase Fyn (Homo sapiens, UniProt P06241, S349C); assay: Inhibition of Fyn S349C mutant in expressed in Escherichia coli C43 by radioactive phosphotransfer assay
Tyrosine-protein kinase Fyn (Homo sapiens, UniProt P06241, S349C), sequence (P06241 2-537 S349C limits assumed): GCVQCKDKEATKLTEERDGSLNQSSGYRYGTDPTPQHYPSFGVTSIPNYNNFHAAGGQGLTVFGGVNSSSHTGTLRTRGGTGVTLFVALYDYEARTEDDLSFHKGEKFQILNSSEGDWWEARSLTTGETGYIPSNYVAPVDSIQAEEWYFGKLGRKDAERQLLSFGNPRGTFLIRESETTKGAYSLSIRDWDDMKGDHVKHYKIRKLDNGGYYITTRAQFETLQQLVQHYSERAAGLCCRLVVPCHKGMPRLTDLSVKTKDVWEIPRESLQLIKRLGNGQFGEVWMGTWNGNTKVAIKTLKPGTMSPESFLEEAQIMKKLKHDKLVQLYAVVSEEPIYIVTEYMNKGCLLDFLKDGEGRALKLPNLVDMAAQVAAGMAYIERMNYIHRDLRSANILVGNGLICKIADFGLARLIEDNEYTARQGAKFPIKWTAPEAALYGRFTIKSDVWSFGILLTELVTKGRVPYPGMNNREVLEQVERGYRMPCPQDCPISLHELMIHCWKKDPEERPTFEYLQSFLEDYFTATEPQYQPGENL

[12] = biological target: T1, Epidermal growth factor receptor; conditions: NIH3T3; at 0.1 to 2 µM
[13] = biological target: Tyrosine-protein kinase Fyn (Homo sapiens, UniProt P06241, T342G); assay: Inhibition of Fyn T342G mutant expressed in Escherichia coli C43 by radioactive phosphotransfer assay
Tyrosine-protein kinase Fyn (Homo sapiens, UniProt P06241, T342G), sequence (P06241 2-537 T342G limits assumed): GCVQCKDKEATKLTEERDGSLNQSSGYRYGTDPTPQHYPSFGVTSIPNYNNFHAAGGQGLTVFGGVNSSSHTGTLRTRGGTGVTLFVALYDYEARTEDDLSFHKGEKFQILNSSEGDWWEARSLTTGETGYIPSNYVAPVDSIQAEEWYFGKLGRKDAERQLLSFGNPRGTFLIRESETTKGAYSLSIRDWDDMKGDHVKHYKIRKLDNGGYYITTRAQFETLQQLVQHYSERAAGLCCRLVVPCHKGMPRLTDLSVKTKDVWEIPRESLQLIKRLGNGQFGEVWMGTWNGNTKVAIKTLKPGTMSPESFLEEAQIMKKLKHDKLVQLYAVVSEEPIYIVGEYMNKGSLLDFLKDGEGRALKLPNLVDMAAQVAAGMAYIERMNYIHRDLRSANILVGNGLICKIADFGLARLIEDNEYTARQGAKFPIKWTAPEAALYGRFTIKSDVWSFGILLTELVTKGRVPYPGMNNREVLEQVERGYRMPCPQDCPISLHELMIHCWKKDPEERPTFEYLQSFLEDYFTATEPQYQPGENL

Tyrosine-protein kinase Fyn (Homo sapiens, UniProt P06241, S349C/T342G), sequence (P06241 2-537 T342G/S349C limits assumed): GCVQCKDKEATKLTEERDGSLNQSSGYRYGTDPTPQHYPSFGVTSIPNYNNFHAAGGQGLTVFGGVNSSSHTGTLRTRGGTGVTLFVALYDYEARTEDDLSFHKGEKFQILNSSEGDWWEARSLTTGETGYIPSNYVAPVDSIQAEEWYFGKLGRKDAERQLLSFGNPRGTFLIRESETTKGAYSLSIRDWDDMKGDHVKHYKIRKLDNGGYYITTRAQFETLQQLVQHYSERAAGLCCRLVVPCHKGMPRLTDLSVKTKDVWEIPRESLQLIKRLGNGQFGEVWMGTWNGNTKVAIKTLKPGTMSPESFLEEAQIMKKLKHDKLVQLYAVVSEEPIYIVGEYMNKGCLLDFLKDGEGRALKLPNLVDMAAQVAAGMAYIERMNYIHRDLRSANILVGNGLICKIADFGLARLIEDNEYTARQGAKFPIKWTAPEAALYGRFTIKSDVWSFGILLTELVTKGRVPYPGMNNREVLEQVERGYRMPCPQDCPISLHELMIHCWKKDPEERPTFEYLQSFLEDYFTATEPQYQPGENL

Structure (SMILES)	IC50 [1] [nM]	IC50 [2] [nM]	IC50 [3] [nM]	inhibition [4]	inhibition [5]	IC50 [6] [nM]	IC50 [7] [nM]	inhibition [8]	inhibition [9]	IC50 [10] [nM]	IC50 [11] [nM]	inhibition [12]	IC50 [13] [nM]
C=CC(=O)Nc1ccc2ncnc(Nc3ccc(C(C)(C)C)cc3)c2c1	24	5	> 300000	Active	Active	187	689	Active	Active	> 27000	8400	inactive	900
CCC(=O)Nc1ccc2ncnc(Nc3ccc(C(C)(C)C)cc3)c2c1	540	254	> 300000	–	–	218	–	–	–	> 27000	> 300000	–	1500
C=CC(=O)Nc1ccc2ncnc(NCc3cccc4ccccc34)c2c1	150	24	32000	–	–	123	–	–	–	> 27000	1700	–	1500
C=CC(=O)Nc1ccc2ncnc(Nc3ccc4ccccc4c3)c2c1	3	13	18100	–	–	1360	–	–	–	> 27000	32	–	1800
C=CC(=O)Nc1ccc2ncnc(NCCc3ccccc3)c2c1	88	109	40000	–	–	551	–	–	–	> 27000	1400	–	3800
C=CC(=O)Nc1ccc2ncnc(Nc3ccc(C(C)C)cc3)c2c1	32	16	> 300000	–	–	357	–	–	–	> 27000	340	–	2200
C=CC(=O)Nc1ccc2ncnc(Nc3ccccc3)c2c1	6	20	3700	–	–	1570	< 1	–	–	> 27000	5	–	1100
C=CC(=O)Nc1ccc2ncnc(Nc3ccc(Br)cc3)c2c1	19	37	> 300000	–	–	1740	–	–	–	> 27000	34	–	4650
C=CC(=O)Nc1ccc2ncnc(Nc3ccc(-c4ccccc4)cc3)c2c1	107	13	> 300000	–	–	374	–	–	–	> 27000	760	–	9700
C=CC(=O)Nc1ccc2ncnc(Nc3cccc4ccccc34)c2c1	30	27	16300	–	–	1270	–	–	–	16300	670	–	2100
C=CC(=O)Nc1ccc2ncnc(Nc3cccc(Br)c3)c2c1	1	1	> 300000	–	–	173	–	–	–	–	42	–	420

Source: ChEMBL document CHEMBL1221199, “Structure-guided development of affinity probes for tyrosine kinases using chemical genetics” (Nat Chem Biol, 2007)
